# In ChEMBL document CHEMBL1125320, “Imidazole-5-acrylic acids: potent nonpeptide angiotensin II receptor antagonists designed using a novel peptide pharmacophore model” (J Med Chem, 1992):
# Tests used:
# Angiotensin II receptor = target: T1, Angiotensin II receptor (Rattus norvegicus, UniProt P29089+P25095+P35351); experiment: Inhibition of [125I]angiotensin II specific binding to rat mesenteric arteries; assay type: protein assay
# T1 sequence (P29089 whole entry): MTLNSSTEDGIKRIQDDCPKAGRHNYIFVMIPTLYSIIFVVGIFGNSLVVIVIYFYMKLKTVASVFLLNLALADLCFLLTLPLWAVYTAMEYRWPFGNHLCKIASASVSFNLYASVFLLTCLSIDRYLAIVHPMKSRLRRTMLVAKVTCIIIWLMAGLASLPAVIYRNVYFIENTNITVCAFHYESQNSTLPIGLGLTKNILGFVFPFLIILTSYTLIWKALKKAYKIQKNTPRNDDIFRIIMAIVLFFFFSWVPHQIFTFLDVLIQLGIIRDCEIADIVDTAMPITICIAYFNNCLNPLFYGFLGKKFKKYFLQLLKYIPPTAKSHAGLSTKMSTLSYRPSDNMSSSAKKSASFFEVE
# T1 sequence (P25095 whole entry): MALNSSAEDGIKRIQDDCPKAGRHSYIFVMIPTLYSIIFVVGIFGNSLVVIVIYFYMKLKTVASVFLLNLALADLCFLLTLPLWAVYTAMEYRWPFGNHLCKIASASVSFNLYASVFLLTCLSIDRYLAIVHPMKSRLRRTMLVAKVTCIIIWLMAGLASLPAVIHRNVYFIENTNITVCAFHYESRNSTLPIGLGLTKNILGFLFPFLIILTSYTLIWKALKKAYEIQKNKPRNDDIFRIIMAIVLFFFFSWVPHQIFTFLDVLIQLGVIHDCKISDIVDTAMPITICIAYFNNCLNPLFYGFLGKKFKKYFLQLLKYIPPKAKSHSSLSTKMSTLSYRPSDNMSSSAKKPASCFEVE
# T1 sequence (P35351 whole entry): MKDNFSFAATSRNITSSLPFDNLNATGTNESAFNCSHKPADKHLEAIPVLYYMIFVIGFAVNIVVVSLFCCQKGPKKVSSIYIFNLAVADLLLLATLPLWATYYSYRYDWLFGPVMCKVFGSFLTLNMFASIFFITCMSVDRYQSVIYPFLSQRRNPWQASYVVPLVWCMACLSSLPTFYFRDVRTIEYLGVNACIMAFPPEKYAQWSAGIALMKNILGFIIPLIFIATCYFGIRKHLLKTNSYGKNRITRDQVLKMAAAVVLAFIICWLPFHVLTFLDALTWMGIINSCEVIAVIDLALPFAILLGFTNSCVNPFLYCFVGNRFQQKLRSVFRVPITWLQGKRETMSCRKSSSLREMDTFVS
# [1] = target: Angiotensin II receptor (Oryctolagus cuniculus); experiment: Inhibition of angiotensin II induced vasoconstriction of rabbit aorta
# [2] = target: T2, Type-1 angiotensin II receptor B (Rattus norvegicus, UniProt P29089); experiment: Inhibition of [125I]angiotensin II receptor specific binding to rat mesenteric arteries
# T2 sequence (P29089 whole entry): T1 sequence (P29089 whole entry)
# Rattus norvegicus = experiment: Compound was evaluated in vivo, for the dose that produced 50% inhibition of the pressor response to AII in conscious normotensive rats after iv administration; assay type: functional; conditions: read-out: ID50 (the source's name)
# Summary of the method: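 Conscious normotensive rats with indwelling femoral arterial and venous catheters were tested 2-3 days after surgery while in a restrainer, with continuous arterial pressure recording. The MAP rise to iv angiotensin II 250 ng/kg was measured at time points before and after iv compound at 0.3-300 mg/kg.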
# [3] = target: T3, Type-1 angiotensin II receptor (Oryctolagus cuniculus) (UniProt P34976); experiment: (§1) Compound was evaluated for the inhibition of AII-induced vasoconstriction of the rabbit aorta; assay type: functional, tissue-based
# T3 sequence (whole entry): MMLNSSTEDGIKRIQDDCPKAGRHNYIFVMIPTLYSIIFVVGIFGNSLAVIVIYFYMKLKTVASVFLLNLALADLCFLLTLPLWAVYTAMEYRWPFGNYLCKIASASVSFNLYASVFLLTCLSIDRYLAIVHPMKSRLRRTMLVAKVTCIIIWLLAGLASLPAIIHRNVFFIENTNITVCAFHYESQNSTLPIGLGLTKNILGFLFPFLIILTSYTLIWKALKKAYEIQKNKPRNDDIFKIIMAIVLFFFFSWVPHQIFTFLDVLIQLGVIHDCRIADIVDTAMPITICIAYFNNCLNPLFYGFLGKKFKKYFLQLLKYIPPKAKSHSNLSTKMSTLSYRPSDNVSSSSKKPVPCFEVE
# Summary of the method: (§2)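 Isolated rabbit aorta ring segments mounted on metal supports attached to force displacement transducers. Cumulative angiotensin II concentration-response curves were run without antagonist or after a 30-min antagonist incubation.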
# [4] = target: T3, Type-1 angiotensin II receptor (Oryctolagus cuniculus); experiment: (§3) Compound was evaluated for the inhibition of Angiotensin II receptor induced vasoconstriction of the rabbit aorta; assay type: tissue-based; summary of the method: as §2
# [5] = target: T3, Type-1 angiotensin II receptor (Oryctolagus cuniculus); experiment: as §3; assay type: functional, tissue-based; summary of the method: as §2
# [6] = target: T3, Type-1 angiotensin II receptor (Oryctolagus cuniculus); experiment: as §1; summary of the method: as §2
# [7] = target: Angiotensin II receptor (Oryctolagus cuniculus); experiment: Compound was evaluated for the inhibition of Angiotensin II receptor, induced vasoconstriction of the rabbit aorta
Structure (SMILES),IC50 (Angiotensin II receptor),Kb [1],also measured
CCCCc1ncc(CCCC(=O)O)n1Cc1ccccc1Cl,> 10000 nM,15000 nM,
CCCCc1ncc(CCCCCC(=O)O)n1Cc1ccccc1Cl,19000 nM,7000 nM,
CCCCc1ncc(/C=C(\Cc2cc(OC)c(OC)c(OC)c2)C(=O)O)n1Cc1ccccc1Cl,1900 nM,1700 nM,
CCCCc1ncc(/C=C(\Cc2ccc(OC)s2)C(=O)O)n1Cc1ccccc1Cl,,30 nM,IC50 [2]: 90 nM
CCCCc1ncc(/C=C(\Cc2ccc(OC)cc2)C(=O)O)n1Cc1ccccc1Cl,810 nM,120 nM,ED50 (Rattus norvegicus): 9 mg/kg
CCCCc1ncc(/C=C(/C(=O)O)C(CCCC)c2cccs2)n1Cc1ccccc1Cl (stereo not drawn),18700 nM,,Kb [3]: 3100 nM
CCCCc1ncc(/C=C(/C(=O)O)c2ccccc2)n1Cc1ccccc1Cl,20100 nM,600 nM,
CCCCc1ncc(/C=C(\Cc2ccoc2)C(=O)O)n1Cc1ccccc1Cl,360 nM,30 nM,
CCCCc1ncc(/C=C(\Cc2cccs2)C(=O)O)n1Cc1ccccc1Cl,,,ED50 (Rattus norvegicus): 3.6 mg/kg
CCCCc1ncc(/C=C(\Cc2ccc3ccccc3c2)C(=O)O)n1Cc1ccccc1Cl,21900 nM,14600 nM,
CCCCc1ncc(/C=C/C(=O)O)n1Cc1ccccc1Cl,124000 nM,14000 nM,
CCCCc1ncc(/C=C(\Cc2ccccn2)C(=O)O)n1Cc1ccccc1Cl,820 nM,2900 nM,
CCCCc1ncc(/C=C(/Cc2ccco2)C(=O)O)n1Cc1ccccc1Cl,> 100000 nM,14400 nM,
CCCCc1ncc(/C=C(\Cc2ccc(O)cc2)C(=O)O)n1Cc1ccccc1Cl,120 nM,470 nM,
CCCCc1ncc(/C=C(\Cc2ccc(C)s2)C(=O)O)n1Cc1ccccc1Cl,,130 nM,IC50 [2]: 700 nM; ED50 (Rattus norvegicus): 7.6 mg/kg
CCCCc1ncc(/C=C(\Cc2sccc2C)C(=O)O)n1Cc1ccccc1Cl,,280 nM,IC50 [2]: 730 nM
CCCCc1ncc(/C(C)=C/C(=O)O)n1Cc1ccccc1Cl,3600 nM,660 nM,
CCCCc1ncc(/C=C(/C(=O)O)C(Cc2ccccc2)c2cccs2)n1Cc1ccccc1Cl (stereo not drawn),5200 nM,610 nM,
CCCCc1ncc(/C=C(\Cc2ccc([N+](=O)[O-])cc2)C(=O)O)n1Cc1ccccc1Cl,,310 nM,IC50 [2]: 400 nM
CCCCc1ncc(/C=C(\Cc2ccccc2C)C(=O)O)n1Cc1ccccc1Cl,,1140 nM,IC50 [2]: 5000 nM
CCCCc1ncc(-c2cccc(C(=O)O)c2)n1Cc1ccccc1Cl,33900 nM,4800 nM,
CCCCc1ncc(/C=C(\Cc2ccc3c(c2)OCO3)C(=O)O)n1Cc1ccccc1Cl,470 nM,130 nM,ED50 (Rattus norvegicus): 9.4 mg/kg
CCCCc1ncc(/C=C(\Cc2cccnc2)C(=O)O)n1Cc1ccccc1Cl,300 nM,180 nM,ED50 (Rattus norvegicus): 9.8 mg/kg

Structure (SMILES),IC50 (Angiotensin II receptor),Kb [1],also measured
CCCCc1ncc(/C=C(/C(=O)O)C(C)c2ccccc2)n1Cc1ccccc1Cl (stereo not drawn),4600 nM,240 nM,
CCCCc1ncc(-c2ccccc2C(=O)O)n1Cc1ccccc1Cl,> 100000 nM,17200 nM,
CCCCc1ncc(/C=C(\Cc2ccc(N)cc2)C(=O)O)n1Cc1ccccc1Cl,,320 nM,IC50 [2]: 3000 nM
CCCCc1ncc(/C=C(\Cc2ccc(Cl)c(Cl)c2)C(=O)O)n1Cc1ccccc1Cl,,13700 nM,IC50 [2]: 25600 nM
CCCCc1ncc(/C=C(\CCc2ccccc2)C(=O)O)n1Cc1ccccc1Cl,2900 nM,420 nM,
CCCCc1ncc(CCC(=O)O)n1Cc1ccccc1Cl,16500 nM,2800 nM,
CCCCc1ncc(/C=C\C(=O)O)n1Cc1ccccc1Cl,8900 nM,810 nM,ED50 (Rattus norvegicus): 15 mg/kg
CCCCc1ncc(/C=C(/Cc2ccccc2)C(=O)O)n1Cc1ccccc1Cl,,,Kb [3]: 8700 nM
CCCCc1ncc(/C=C(\C)C(=O)O)n1Cc1ccccc1Cl,22300 nM,970 nM,
CCCCc1nc(Cl)c(CC(=O)O)n1Cc1ccccc1Cl,,,Kb [4]: 2700 nM; ED50 (Rattus norvegicus): 30 mg/kg
CCCCc1ncc(/C=C(\CCc2cccs2)C(=O)O)n1Cc1ccccc1Cl,860 nM,,Kb [5]: 140 nM
CCCCc1ncc(/C=C(/C(=O)O)C(c2ccccc2)c2cccs2)n1Cc1ccccc1Cl (stereo not drawn),,2300 nM,IC50 [2]: 2400 nM
CCCCc1ncc(CC(=O)O)n1Cc1ccccc1Cl,,,ED50 (Rattus norvegicus): 22.5 mg/kg
CCCCc1ncc(/C=C(\Cc2ccsc2)C(=O)O)n1Cc1ccccc1Cl,,,IC50 [2]: 330 nM; ED50 (Rattus norvegicus): 6.4 mg/kg
CCCCc1ncc(CCCCC(=O)O)n1Cc1ccccc1Cl,17000 nM,11000 nM,
CCCCc1ncc(/C=C(\Cc2c[nH]cn2)C(=O)O)n1Cc1ccccc1Cl,250 nM,310 nM,ED50 (Rattus norvegicus): 11 mg/kg
CCCCc1ncc(/C=C(\Cc2ccccc2)C(=O)O)n1Cc1ccccc1Cl,,,IC50 [2]: 2600 nM; Kb [6]: 64 nM; ED50 (Rattus norvegicus): 14 mg/kg
CCCCc1ncc(/C=C(\Cc2cccc(OC)c2)C(=O)O)n1Cc1ccccc1Cl,810 nM,270 nM,ED50 (Rattus norvegicus): 10 mg/kg
CCCCc1ncc(/C=C(\Cc2ccncc2)C(=O)O)n1Cc1ccccc1Cl,150 nM,170 nM,ED50 (Rattus norvegicus): 5.9 mg/kg
CCCCc1ncc(/C=C(\Cc2ccc(OC)c(OC)c2)C(=O)O)n1Cc1ccccc1Cl,6800 nM,,Kb [7]: 620 nM
CCCCc1ncc(/C=C(\Cc2cc(OC)cs2)C(=O)O)n1Cc1ccccc1Cl,,30 nM,IC50 [2]: 300 nM
CCCCc1ncc(/C=C(\Cc2ccco2)C(=O)O)n1Cc1ccccc1Cl,1200 nM,50 nM,
CCCCc1ncc(/C=C(\Cc2ccc(N(C)C)cc2)C(=O)O)n1Cc1ccccc1Cl,14600 nM,590 nM,
